ChEMBL document CHEMBL4392868, “Cytotoxic Tigliane Diterpenoids from Croton damayeshu” (J Nat Prod, 2019)
Structures can show the parent of a compound that is named as a salt.

Columns and labels:
[1] = tested on: A549; assay: Cytotoxicity against human A549 cells measured after 72 hrs by CCK8 assay; type: functional, cell-based; conditions: A549, 72 h
Summary of the method: (§1)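 Human tumor cell lines A549 and HL-60 were assayed in vitro for cytotoxicity by the CCK-8 colorimetric method. Adriamycin served as the positive control, and IC50 values are reported in μM.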

[2] = tested on: HL-60; assay: Cytotoxicity against human HL60 cells assessed as inhibition of cell growth at 10 uM measured after 72 hrs by CCK8 assay relative to control; type: functional; conditions: HL-60, 72 h
[3] = tested on: HL-60; assay: Cytotoxicity against human HL60 cells measured after 72 hrs by CCK8 assay; type: functional, cell-based; conditions: HL-60, 72 h; summary of the method: as §1
[4] = tested on: A549; assay: Cytotoxicity against human A549 cells assessed as inhibition of cell growth at 10 uM measured after 72 hrs by CCK8 assay relative to control; type: functional; conditions: A549, 72 h

Row | SMILES | IC50 [1] | inhibition at 10 µM [2] | IC50 [3] | inhibition at 10 µM [4]
1 | CC[C@H](C)C(=O)O[C@@]12[C@H](O)[C@@H](C)[C@]3(O)[C@@H]4C=C(C)C(=O)[C@@H]4CC(C=O)=C[C@H]3[C@@H]1C2(C)C | 0.9 µM | < 50% | – | –
2 | C/C=C(\C)C(=O)O[C@@H]1[C@@H](C)[C@]2(O)[C@@H]3C=C(C)C(=O)[C@@H]3CC(C=O)=C[C@H]2[C@@H]2C(C)(C)[C@]12OC(=O)[C@@H](C)CC | 1.3 µM | – | 2.4 µM | –
3 | CC[C@H](C)C(=O)O[C@@]12[C@H](OC(=O)c3ccccc3)[C@@H](C)[C@]3(O)[C@@H]4C=C(C)C(=O)[C@@H]4CC(CO)=C[C@H]3[C@@H]1C2(C)C | 4.1 µM | – | 22.7 µM | –
4 | CC1=C[C@@H]2[C@@H](CC(C=O)=C[C@H]3[C@@H]4C(C)(C)[C@]4(OC(=O)C(C)C)[C@H](O)[C@@H](C)[C@]23O)C1=O | – | < 50% | – | < 50%
5 | CC1=C[C@@H]2[C@@H](CC(CO)=C[C@H]3[C@@H]4C(C)(C)[C@]4(OC(=O)[C@@H](C)[C@@H](C)O)[C@H](O)[C@@H](C)[C@]23O)C1=O | – | < 50% | – | < 50%
6 | CC[C@H](C)C(=O)O[C@@H]1[C@@H](C)[C@]2(O)[C@@H]3C=C(C)C(=O)[C@@H]3CC(CO)=C[C@H]2[C@@H]2C(C)(C)[C@]12OC(=O)C(C)C | 3.7 µM | < 50% | – | –
7 | CC[C@H](C)C(=O)O[C@@H]1[C@@H](C)[C@]2(O)[C@@H]3C=C(C)C(=O)[C@@H]3CC(CO)=C[C@H]2[C@@H]2C(C)(C)[C@]12OC(=O)[C@@H](C)CC | 4.6 µM | – | 18.9 µM | –
8 | CC[C@H](C)C(=O)O[C@@]12[C@H](O)[C@@H](C)[C@]3(O)[C@@H]4C=C(C)C(=O)[C@@H]4CC(CO)=C[C@H]3[C@@H]1C2(C)C | – | < 50% | – | < 50%
9 | CC1=C[C@@H]2[C@@H](CC(CO)=C[C@H]3[C@@H]4C(C)(C)[C@]4(OC(=O)C(C)C)[C@H](O)[C@@H](C)[C@]23O)C1=O | – | < 50% | – | < 50%
10 | C/C=C(\C)C(=O)O[C@@H]1[C@@H](C)[C@]2(O)[C@@H]3C=C(C)C(=O)[C@@H]3CC(CO)=C[C@H]2[C@@H]2C(C)(C)[C@]12OC(C)=O | – | < 50% | – | < 50%
11 | C/C=C(\C)C(=O)O[C@@H]1[C@@H](C)[C@]2(O)[C@@H]3C=C(C)C(=O)[C@@H]3CC(CO)=C[C@H]2[C@@H]2C(C)(C)[C@]12OC(=O)C(C)C | 1.9 µM | – | 1.8 µM | –
12 | C/C=C(\C)C(=O)O[C@@H]1[C@@H](C)[C@]2(O)[C@@H]3C=C(C)C(=O)[C@@H]3CC(CO)=C[C@H]2[C@@H]2C(C)(C)[C@]12OC(=O)[C@@H](C)CC | 18.3 µM | < 50% | – | –
13 | C/C=C(\C)C(=O)O[C@@H]1[C@@H](C)[C@]2(O)[C@@H]3C=C(C)C(=O)[C@@H]3CC(CO)=C[C@H]2[C@@H]2C(C)(C)[C@]12OC(=O)[C@@H](C)[C@@H](C)O | – | < 50% | – | < 50%
14 | COc1cccc2c1C(=O)c1c(O)c3c(c(O)c1C2=O)C[C@@](O)(C(=O)CO)C[C@@H]3O[C@H]1C[C@H](N)[C@H](O)[C@H](C)O1 [DOXORUBICIN HYDROCHLORIDE] | 0.4 µM | – | 0.08 µM | –
